Measured values published in ChEMBL document CHEMBL1157407, “Inhibitors of bacterial multidrug efflux pumps from the resin glycosides of Ipomoea murucoides” (2008).
Converted amounts (≈) assume the structure as drawn.

How the values were obtained:
Format in all cases: functional
[1] = tested on: Staphylococcus aureus; test: Antimicrobial activity against methicillin-resistant Staphylococcus aureus XU212
Procedure, shortened: (§1)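 Broth microdilution MIC per NCCLS guidelines, at least in duplicate, in cation-adjusted Mueller-Hinton broth (20 mg/L Ca2+, 10 mg/L Mg2+). Strains grown on nutrient agar first. Inoculum 5×10^5 cfu prepared in 0.9% saline against a McFarland standard. Compounds dissolved in DMSO, 2-fold serial dilutions, final 1–512 µg/mL (DMSO ≤3.125% v/v). MIC taken as lowest concentration with no visible growth.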

[2] = tested on: Staphylococcus aureus; test: Antimicrobial activity against Staphylococcus aureus ATCC 25923
Procedure, shortened: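 Broth microdilution MIC per NCCLS guidelines, at least in duplicate. Inoculum 5×10^5 cfu prepared in 0.9% saline against a McFarland standard. Cation-adjusted Mueller-Hinton broth with 20 mg/L Ca2+ and 10 mg/L Mg2+. Compounds dissolved in DMSO, then 2-fold serial dilutions, final 1–512 μg/mL; DMSO at most 3.125% v/v. MIC is the lowest concentration giving no visible growth.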

[3] = tested on: KB; test: Cytotoxicity against human KB cells after 72 hrs; details: read-out: ED50 (the source's name)
Procedure, shortened: (§2)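 Cells grown in RPMI 1640 with 10% fetal bovine serum at 37 °C, 5% CO2, humidified. Log-phase cells treated in triplicate with test samples at 0.16–20 μg/mL for 72 h. Growth read by the NCI sulforhodamine method. ED50 is the dose inhibiting 50% of control growth, estimated from a semilog plot of concentration against percentage of viable cells.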

[4] = tested on: HEp-2; test: Cytotoxicity against human Hep2 cells after 72 hrs; details: HEp-2, 72 h, read-out: ED50 (the source's name); procedure, shortened: as §2
[5] = tested on: HeLa; test: Cytotoxicity against human HeLa cells after 72 hrs; details: read-out: ED50 (the source's name); procedure, shortened: as §2
[6] = tested on: Staphylococcus aureus; test: Antimicrobial activity against epidemic methicillin-resistant Staphylococcus aureus 15 containing mecA gene; procedure, shortened: as §1
[7] = tested on: Staphylococcus aureus; test: Antimicrobial activity against multidrug-resistant Staphylococcus aureus over expressing NorA MDR efflux pump; procedure, shortened: as §1

Row | Compound | MIC [1] [µg/mL] | MIC [2] [µg/mL] | EC50 [3] [µg/mL] | EC50 [4] [µg/mL] | EC50 [5] [µg/mL] | MIC [6] [µg/mL] | MIC [7] [µg/mL]
1 | CCCCC[C@H]1CCCCCCCCCC(=O)O[C@H]2[C@@H](O)[C@H](O[C@H]3[C@H](O1)O[C@H](C)[C@H](O)[C@@H]3O)O[C@@H](C)[C@@H]2O[C@@H]1O[C@@H](C)[C@H](O[C@@H]2O[C@@H](C)[C@H](OC(=O)[C@@H](C)CC)[C@@H](O)[C@H]2O)[C@@H](O[C@@H]2O[C@@H](C)[C@H](O)[C@@H](O)[C@H]2O)[C@H]1OC(=O)[C@@H](C)CC [STOLONIFERIN I] | 256 (≈ 222 µM) | > 512 | > 20 | > 20 | > 20 | 512 (≈ 444 µM) | 64 (≈ 55.5 µM)
2 | CCCCC[C@H]1CCCCCCCCCC(=O)O[C@H]2[C@H](O)[C@@H](CO)O[C@@H](O[C@H]3[C@H](O1)O[C@H](C)[C@H](O)[C@@H]3O)[C@@H]2O[C@@H]1O[C@@H](C)[C@H](OC(=O)[C@@H](C)CC)[C@@H](O[C@@H]2O[C@@H](C)[C@H](O)[C@@H](O)[C@H]2O)[C@H]1OC(=O)[C@@H](C)CC [TRICOLORIN A] | 8 (≈ 7.82 µM) | 16 (≈ 15.6 µM) | 1 (≈ 0.977 µM) | 1.6 (≈ 1.56 µM) | 4.7 (≈ 4.59 µM) | 4 (≈ 3.91 µM) | 8 (≈ 7.82 µM)
3 | CCCCC[C@H]1CCCCCCCCCC(=O)O[C@H]2[C@H](O)[C@@H](CO)O[C@@H](O[C@H]3[C@H](O1)O[C@H](C)[C@@H](O)[C@@H]3O)[C@@H]2O[C@@H]1O[C@@H](C)[C@H](OC(=O)[C@@H](C)CC)[C@@H](O[C@@H]2O[C@@H](C)[C@H](O)[C@@H](O)[C@H]2O)[C@H]1OC(=O)[C@@H](C)CC [TRICOLORIN E] | 8 (≈ 7.82 µM) | 16 (≈ 15.6 µM) | > 20 | > 20 | > 20 | 8 (≈ 7.82 µM) | 8 (≈ 7.82 µM)
